In ChEMBL document CHEMBL3407461 (J Med Chem, 2014):
Values after ≈ are worked out from the molar mass of the structure shown.

Assays:
[1] = target: T1, Adenosine receptor A1 (Homo sapiens) (UniProt P30542); assay: Displacement of [3H]R-PIA from human recombinant A1 adenosine receptor expressed in CHO cells at 10 uM after 60 mins by liquid scintillation counting; assay type: cell-based
T1 sequence (whole entry): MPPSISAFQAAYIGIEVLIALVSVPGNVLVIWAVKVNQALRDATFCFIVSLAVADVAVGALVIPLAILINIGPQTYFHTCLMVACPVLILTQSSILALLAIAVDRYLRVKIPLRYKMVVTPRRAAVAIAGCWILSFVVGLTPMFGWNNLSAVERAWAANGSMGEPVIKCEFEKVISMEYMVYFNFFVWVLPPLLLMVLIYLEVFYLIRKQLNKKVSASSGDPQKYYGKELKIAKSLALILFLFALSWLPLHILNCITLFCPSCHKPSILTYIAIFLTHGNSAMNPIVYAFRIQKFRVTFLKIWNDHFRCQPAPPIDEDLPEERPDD

[2] = target: Adenosine receptor A2a (Homo sapiens) (UniProt P29274); assay: Displacement of [3H]CGS21680 from human recombinant A2A adenosine receptor expressed in HEK293 cells at 10 uM after 60 mins by liquid scintillation counting; assay type: cell-based
Sequence of Adenosine receptor A2a (Homo sapiens) (P29274 whole entry): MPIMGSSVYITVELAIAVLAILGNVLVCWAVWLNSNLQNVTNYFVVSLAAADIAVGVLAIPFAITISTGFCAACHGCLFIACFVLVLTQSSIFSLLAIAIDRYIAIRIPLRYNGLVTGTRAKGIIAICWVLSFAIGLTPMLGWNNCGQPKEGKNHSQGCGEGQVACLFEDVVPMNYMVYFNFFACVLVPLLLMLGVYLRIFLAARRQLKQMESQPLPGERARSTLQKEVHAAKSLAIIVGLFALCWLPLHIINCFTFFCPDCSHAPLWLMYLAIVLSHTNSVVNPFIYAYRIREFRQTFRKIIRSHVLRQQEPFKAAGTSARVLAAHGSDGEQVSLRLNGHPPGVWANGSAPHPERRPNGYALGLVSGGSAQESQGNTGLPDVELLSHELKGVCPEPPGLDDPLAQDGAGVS

[3] = target: Adenosine receptor A2a (Mus musculus) (UniProt Q60613); assay: Displacement of [3H]CGS21680 from mouse A2A adenosine receptor expressed in HEK293 cells at 10 uM after 60 mins by liquid scintillation counting; assay type: cell-based
Sequence of Adenosine receptor A2a (Mus musculus) (Q60613 whole entry): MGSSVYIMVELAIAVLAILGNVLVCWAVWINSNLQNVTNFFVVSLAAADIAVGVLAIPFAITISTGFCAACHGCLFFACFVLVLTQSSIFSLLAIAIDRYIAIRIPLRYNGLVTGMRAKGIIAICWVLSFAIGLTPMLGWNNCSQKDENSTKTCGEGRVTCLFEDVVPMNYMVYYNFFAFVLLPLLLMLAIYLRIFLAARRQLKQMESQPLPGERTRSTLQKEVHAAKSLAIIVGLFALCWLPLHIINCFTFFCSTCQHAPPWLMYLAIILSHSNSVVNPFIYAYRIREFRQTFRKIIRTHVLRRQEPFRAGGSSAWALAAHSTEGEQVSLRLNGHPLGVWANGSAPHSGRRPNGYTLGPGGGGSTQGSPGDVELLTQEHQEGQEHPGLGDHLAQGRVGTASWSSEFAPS

Mus musculus [4] = assay: Antinociceptive activity in chronic constriction injury neutropathic pain CD-1 mouse model assessed as time for peak protection at 3 umol/kg, po; assay type: functional
How it was run: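 Male CD-1 mice (25−30 g), chronic constriction injury of left sciatic nerve (Bennett model) under isoflurane. Dosed by gavage (3 μmol/kg, 0.2 mL) at peak mechano-allodynia on day 7; vehicle 10% DMSO in 0.5% methylcellulose. Paw withdrawal threshold (g) measured on the ipsilateral hind paw from 30 min to 5 h post dose. Expressed as % reversal, mean ± SEM over n animals.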

Mus musculus [5] = assay: Antinociceptive activity in chronic constriction injury neutropathic pain CD-1 mouse model assessed as maximum protection on ipsilateral hind paw at 3 umol/kg, po after 30 mins to 5 hrs post dose relative to control; assay type: functional; conditions: CD-1, po
Mus musculus [6] = assay: Antinociceptive activity in chronic constriction injury neutropathic pain CD-1 mouse model at 3 umol/kg, po after 3 hrs post dose relative to control; assay type: functional
[7] = Aqueous solubility of the compound at pH 7.4 by pION Method; assay type: physicochemical; conditions: buffer
[8] = Half life of the compound in simulated gastric fluid at pH 1.6; assay type: ADME; conditions: simulated gi fluid
[9] = Half life of the compound in simulated intestinal fluid at pH 6.5; assay type: ADME; conditions: simulated gi fluid
Plasma [10] = assay: Fraction unbound in human plasma at 10 uM after 5 hrs by LC-MS/MS analysis; assay type: ADME, cell-free
Plasma [11] = assay: Fraction unbound in rat plasma at 10 uM after 5 hrs by LC-MS/MS analysis; assay type: ADME, cell-free
Plasma [12] = assay: Fraction unbound in mouse plasma at 10 uM after 5 hrs by LC-MS/MS analysis; assay type: ADME, cell-free
Cytochrome P450 1A2 = target: T2, Cytochrome P450 1A2 (Homo sapiens, UniProt P05177); assay: Inhibition of CYP1A2 in human microsomes preincubated for 5 mins before substrate addition measured after 10 mins by LC/MS/MS analysis; assay type: ADME
T2 sequence (P05177 whole entry): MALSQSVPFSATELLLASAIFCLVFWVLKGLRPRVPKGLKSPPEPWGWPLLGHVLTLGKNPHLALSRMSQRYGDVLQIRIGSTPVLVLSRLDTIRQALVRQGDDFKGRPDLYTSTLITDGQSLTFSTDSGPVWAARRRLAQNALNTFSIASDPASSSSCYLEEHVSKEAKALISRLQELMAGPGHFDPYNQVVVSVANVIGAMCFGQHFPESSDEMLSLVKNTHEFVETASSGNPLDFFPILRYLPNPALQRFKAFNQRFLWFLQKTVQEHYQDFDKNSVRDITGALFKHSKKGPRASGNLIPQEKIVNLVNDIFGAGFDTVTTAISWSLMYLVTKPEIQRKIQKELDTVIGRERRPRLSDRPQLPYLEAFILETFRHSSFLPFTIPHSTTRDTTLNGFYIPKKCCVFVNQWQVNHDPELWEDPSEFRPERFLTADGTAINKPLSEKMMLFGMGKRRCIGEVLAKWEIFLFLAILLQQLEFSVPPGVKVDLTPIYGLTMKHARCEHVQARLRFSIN

Cytochrome P450 2C9 = Cytochrome P450 2C9 (Homo sapiens, UniProt P11712); assay: Inhibition of CYP2C9 in human microsomes preincubated for 5 mins before substrate addition measured after 10 mins by LC/MS/MS analysis; assay type: ADME
Sequence of Cytochrome P450 2C9 (P11712 whole entry): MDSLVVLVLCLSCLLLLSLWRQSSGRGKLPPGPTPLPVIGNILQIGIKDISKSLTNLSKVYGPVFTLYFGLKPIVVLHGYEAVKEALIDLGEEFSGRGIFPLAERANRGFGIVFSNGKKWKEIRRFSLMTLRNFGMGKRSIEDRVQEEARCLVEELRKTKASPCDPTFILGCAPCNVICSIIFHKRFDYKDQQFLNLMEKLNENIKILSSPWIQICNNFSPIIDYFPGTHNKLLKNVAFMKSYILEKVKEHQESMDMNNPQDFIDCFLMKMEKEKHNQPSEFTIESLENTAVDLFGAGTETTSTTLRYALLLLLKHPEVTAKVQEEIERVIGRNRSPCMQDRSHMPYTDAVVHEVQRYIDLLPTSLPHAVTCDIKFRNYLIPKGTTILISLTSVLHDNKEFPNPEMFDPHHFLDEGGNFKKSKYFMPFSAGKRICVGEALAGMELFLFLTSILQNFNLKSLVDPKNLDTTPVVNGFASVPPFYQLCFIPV

Cytochrome P450 2C19 = Cytochrome P450 2C19 (Homo sapiens, UniProt P33261); assay: Inhibition of CYP2C19 in human microsomes preincubated for 5 mins before substrate addition measured after 10 mins by LC/MS/MS analysis; assay type: ADME
Sequence of Cytochrome P450 2C19 (P33261 whole entry): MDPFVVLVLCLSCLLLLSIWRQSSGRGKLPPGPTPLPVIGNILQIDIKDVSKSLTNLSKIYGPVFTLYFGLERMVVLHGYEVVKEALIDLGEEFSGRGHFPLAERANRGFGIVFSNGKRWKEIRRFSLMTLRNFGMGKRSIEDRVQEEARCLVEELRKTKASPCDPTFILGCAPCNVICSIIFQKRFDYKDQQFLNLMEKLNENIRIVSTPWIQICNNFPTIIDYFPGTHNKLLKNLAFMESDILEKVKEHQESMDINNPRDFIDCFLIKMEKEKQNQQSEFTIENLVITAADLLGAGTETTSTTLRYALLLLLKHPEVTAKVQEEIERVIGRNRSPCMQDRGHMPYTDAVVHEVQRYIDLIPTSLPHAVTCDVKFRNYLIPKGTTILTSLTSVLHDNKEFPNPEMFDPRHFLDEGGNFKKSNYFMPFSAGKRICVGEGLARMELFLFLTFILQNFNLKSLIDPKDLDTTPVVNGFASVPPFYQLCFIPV

Cytochrome P450 2D6 = Cytochrome P450 2D6 (Homo sapiens, UniProt P10635); assay: Inhibition of CYP2D6 in human microsomes preincubated for 5 mins before substrate addition measured after 10 mins by LC/MS/MS analysis; assay type: ADME
Sequence of Cytochrome P450 2D6 (P10635 whole entry): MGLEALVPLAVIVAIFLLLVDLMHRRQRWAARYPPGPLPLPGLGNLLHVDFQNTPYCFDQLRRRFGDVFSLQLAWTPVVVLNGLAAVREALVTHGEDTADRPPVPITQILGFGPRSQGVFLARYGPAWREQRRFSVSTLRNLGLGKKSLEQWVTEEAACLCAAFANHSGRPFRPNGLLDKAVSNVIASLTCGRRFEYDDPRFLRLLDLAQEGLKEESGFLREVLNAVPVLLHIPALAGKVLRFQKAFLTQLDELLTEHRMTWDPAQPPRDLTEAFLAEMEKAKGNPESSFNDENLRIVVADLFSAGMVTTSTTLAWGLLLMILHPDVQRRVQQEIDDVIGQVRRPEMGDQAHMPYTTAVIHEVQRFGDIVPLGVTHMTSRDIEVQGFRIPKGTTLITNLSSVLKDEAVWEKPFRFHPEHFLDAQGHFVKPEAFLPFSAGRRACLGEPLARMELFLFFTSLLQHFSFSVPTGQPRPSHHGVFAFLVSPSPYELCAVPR

Cytochrome P450 3A4 = Cytochrome P450 3A4 (Homo sapiens, UniProt P08684); assay: Inhibition of CYP3A4 in human microsomes preincubated for 5 mins before substrate addition measured after 10 mins by LC/MS/MS analysis; assay type: ADME
Sequence of Cytochrome P450 3A4 (P08684 whole entry): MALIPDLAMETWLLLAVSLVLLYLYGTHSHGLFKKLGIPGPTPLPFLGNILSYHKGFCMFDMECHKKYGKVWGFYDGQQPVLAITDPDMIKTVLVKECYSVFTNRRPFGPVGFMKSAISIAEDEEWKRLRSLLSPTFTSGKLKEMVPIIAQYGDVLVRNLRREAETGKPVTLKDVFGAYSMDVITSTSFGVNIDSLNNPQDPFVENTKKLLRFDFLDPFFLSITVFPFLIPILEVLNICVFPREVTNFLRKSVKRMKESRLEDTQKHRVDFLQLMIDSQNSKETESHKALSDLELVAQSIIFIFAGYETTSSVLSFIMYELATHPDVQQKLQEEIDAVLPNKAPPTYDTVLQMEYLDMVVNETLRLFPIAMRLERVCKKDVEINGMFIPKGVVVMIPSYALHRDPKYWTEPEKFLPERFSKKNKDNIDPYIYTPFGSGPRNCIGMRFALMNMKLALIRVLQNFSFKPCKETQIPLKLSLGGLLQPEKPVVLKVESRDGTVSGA

CYP1A2 = CYP1A2 (Homo sapiens, UniProt P05177); assay: Inhibition of CYP1A2 in human microsomes preincubated at 10 uM for 5 mins before substrate addition measured after 10 mins by LC/MS/MS analysis; assay type: ADME
CYP2C9 = CYP2C9 (Homo sapiens, UniProt P11712); assay: Inhibition of CYP2C9 in human microsomes preincubated at 10 uM for 5 mins before substrate addition measured after 10 mins by LC/MS/MS analysis; assay type: ADME
Sequence of CYP2C9 (P11712 whole entry): as the sequence (P11712 whole entry) above

CYP2C19 = CYP2C19 (Homo sapiens, UniProt P33261); assay: Inhibition of CYP2C19 in human microsomes preincubated at 10 uM for 5 mins before substrate addition measured after 10 mins by LC/MS/MS analysis; assay type: ADME
Sequence of CYP2C19 (P33261 whole entry): as the sequence (P33261 whole entry) above

CYP2D6 = CYP2D6 (Homo sapiens, UniProt P10635); assay: Inhibition of CYP2D6 in human microsomes preincubated at 10 uM for 5 mins before substrate addition measured after 10 mins by LC/MS/MS analysis; assay type: ADME
Sequence of CYP2D6 (P10635 whole entry): as the sequence (P10635 whole entry) above

CYP3A4 = CYP3A4 (Homo sapiens, UniProt P08684); assay: Inhibition of CYP3A4 in human microsomes preincubated at 10 uM for 5 mins before substrate addition measured after 10 mins by LC/MS/MS analysis; assay type: ADME
Sequence of CYP3A4 (P08684 whole entry): as the sequence (P08684 whole entry) above

Liver microsome [13] = assay: Half life in rat liver microsomes at 100 uM by LC-MS/MS analysis; assay type: ADME
Liver microsome [14] = assay: Half life in human liver microsomes at 100 uM by LC-MS/MS analysis; assay type: ADME
Liver = assay: Half life in mouse liver microsomes at 100 uM by LC-MS/MS analysis; assay type: ADME
Liver microsome [15] = assay: Intrinsic clearance in human liver microsomes assessed per mg protein at 100 uM by LC-MS/MS analysis; assay type: ADME

**Q.** What does the source list for `CNC(=O)[C@@]12C[C@@H]1[C@@H](n1cnc3c(NC)nc(C#Cc4ccc(Br)s4)nc31)[C@H](O)[C@@H]2O`?
**A.** inhibition [1]: 18%; inhibition [2]: 19%; inhibition [3]: 10%; Time (Mus musculus [4]): 1 h; Emax at 3 µmol/kg (Mus musculus [5]): 100%; Activity (Mus musculus [6]): 48.7%; solubility [7]: 15.6 µg/mL (≈ 31 µM); t1/2 [8]: > 8 h; t1/2 [9]: > 8 h; Fu (Plasma [10]): 2.67%; Fu (Plasma [11]): 4.04%; Fu (Plasma [12]): 2.75%; IC50 (Cytochrome P450 1A2): > 7 µM; IC50 (Cytochrome P450 2C9): > 7 µM; IC50 (Cytochrome P450 2C19): > 7 µM; IC50 (Cytochrome P450 2D6): 7.4 µM; IC50 (Cytochrome P450 3A4): > 7 µM; inhibition at 10 min, 10 µM (CYP1A2): 15%; inhibition at 10 min, 10 µM (CYP2C9): 24.2%; inhibition at 10 min, 10 µM (CYP2C19): 34%; inhibition at 10 min, 10 µM (CYP2D6): 57.5%; inhibition at 10 min, 10 µM (CYP3A4): 3.1%; t1/2 (Liver microsome [13]): 1.52 h; t1/2 (Liver microsome [14]): 3.42 h; t1/2 (Liver): 1.6 h; CLH (Liver microsome [15]): 3.38 µL/min
